Published values collected from several papers.
Lines come from different studies, so protocols differ.
Target: LIM domain kinase 2 (LIMK2, Homo sapiens, UniProt P53671)

| SMILES | effect on | technique | concentration | remaining binding [%] |
| --- | --- | --- | --- | --- |
| CC1=C(C#N)[C@@H](c2ccc3[nH]nc(C)c3c2)C(C#N)=C(c2ccc(Cl)cc2)N1 | cell-free assay | competition with immobilised ligand | 1 µM | 91.1 |
| O=C(Nc1c[nH]nc1C(=O)NC1CCNCC1)c1cc(F)cc(F)c1 | binding | competition with immobilised ligand | 1 µM | 97 |
| CNC(=O)[C@@H]1CC[C@@H](n2c(-c3ccc4cnccc4c3)nc3ccc(C(=O)NCc4cccc(C(N)=O)c4)cc32)C1 | binding | competition with immobilised ligand | 1 µM | 100 |
| CNCc1ccccc1-c1csc([C@@H](C)Nc2nc(C)nc3cc(OC)c(OC)cc23)c1 | cell-free assay | competition with immobilised ligand | 1 µM | 96 |
| CN(C)c1nccc(-c2cnn3ncccc23)n1 | binding |  | 1 µM | 97 |
| CC1=C(C#N)C(c2ccc3c(c2)c(NC(=O)c2ccccc2C)nn3C)C(C#N)=C(C)N1 | cell-free assay | competition with immobilised ligand | 1 µM | 99 |
| N[C@@H]1CCN(c2nccc(-c3cnn4ncccc34)n2)C1 | binding |  | 1 µM | 100 |
| COc1ncc2cc3ccccc3nc2c1C#N | cell-free assay | competition with immobilised ligand | 5 µM | 91 |
| C[C@@H]1CCN(c2nccc(-c3cnn4ncccc34)n2)C1 | binding |  | 1 µM | 87 |
| O=C(Nc1ccc(Oc2ccc(F)cc2)cc1)N1CCc2ncccc2[C@H]1c1ccc(F)cc1 | cell-free assay | competition with immobilised ligand | 1 µM | 93 |
| FC(F)(F)Oc1cccc(-c2cnc3ccc(-c4ccncc4)nn23)c1 | cell-free assay | competition with immobilised ligand | 5 µM | 69 |
| F[C@@H]1CCN(c2nccc(-c3cnn4ncccc34)n2)C1 | binding |  | 1 µM | 85 |
| CCC(=O)N[C@H]1CC[C@@H](C(=O)N(C)c2ccc(-c3nc4ccccc4o3)cc2)C1 | cell-free assay | competition with immobilised ligand | 1 µM | 100 |
| Cc1cnc(Nc2ccc(C(=O)N3CCC(N4CCCC4)CC3)cc2)nc1-c1cc2ccccc2s1 | binding | competition with immobilised ligand | 1 µM | 30 |
| CC1CCCN1c1nccc(-c2cnn3ncccc23)n1 (stereo not shown) | binding |  | 1 µM | 96 |
| COc1cc(-c2cn(C3CCc4c(F)cccc4N(CC(F)(F)F)C3=O)nn2)ccc1-n1cnc(C)c1 (stereo not shown) | cell-free assay | competition with immobilised ligand | 1 µM | 100 |
| Cc1cnn2ncc(-c3ccnc(N(C)C)n3)c2c1 | binding |  | 1 µM | 94 |
| C[C@@H](c1ccc(-n2cnc3c(N)ncnc32)cc1)N1CCc2nn(C)c(Cc3ccccc3)c2C1=O | binding | competition with immobilised ligand | 0.1 µM | 25 |
| O=C(c1ccc(Nc2nccc(-c3cc4ccccc4s3)n2)cc1)N1CCC(N2CCCC2)CC1 | binding | competition with immobilised ligand | 1 µM | 47 |
| CN(C)c1nccc(-c2cnc3ncccn23)n1 | binding |  | 1 µM | 91 |
| CC(=O)N1CCC(c2ccc(C(=O)NC3=NCCN3)cc2C(F)(F)F)CC1 | cell-free assay | competition with immobilised ligand | 1 µM | 98 |
| O=C(c1ccc(Nc2ncc(Cl)c(-c3ccc(Cl)s3)n2)cc1)N1CCC(N2CCCC2)CC1 | binding | competition with immobilised ligand | 1 µM | 38 |
